We go through 35 compounds from ChEMBL document CHEMBL2176944, “2-(3-Oxo-1,3-diphenylpropyl)malonic acids as potent allosteric ligands of the PIF pocket of phosphoinositide-dependent kinase-1: development and prodrug concept” (J Med Chem, 2012).

The ΔTm is the shift of the melting midpoint relative to a reference. In general, pEC50 refers to −log10 of the EC50, conventionally taken in molar units.

The target of assay [1] is T1, 3-phosphoinositide-dependent protein kinase 1 (Homo sapiens) (UniProt O15530).
T1 sequence (whole entry): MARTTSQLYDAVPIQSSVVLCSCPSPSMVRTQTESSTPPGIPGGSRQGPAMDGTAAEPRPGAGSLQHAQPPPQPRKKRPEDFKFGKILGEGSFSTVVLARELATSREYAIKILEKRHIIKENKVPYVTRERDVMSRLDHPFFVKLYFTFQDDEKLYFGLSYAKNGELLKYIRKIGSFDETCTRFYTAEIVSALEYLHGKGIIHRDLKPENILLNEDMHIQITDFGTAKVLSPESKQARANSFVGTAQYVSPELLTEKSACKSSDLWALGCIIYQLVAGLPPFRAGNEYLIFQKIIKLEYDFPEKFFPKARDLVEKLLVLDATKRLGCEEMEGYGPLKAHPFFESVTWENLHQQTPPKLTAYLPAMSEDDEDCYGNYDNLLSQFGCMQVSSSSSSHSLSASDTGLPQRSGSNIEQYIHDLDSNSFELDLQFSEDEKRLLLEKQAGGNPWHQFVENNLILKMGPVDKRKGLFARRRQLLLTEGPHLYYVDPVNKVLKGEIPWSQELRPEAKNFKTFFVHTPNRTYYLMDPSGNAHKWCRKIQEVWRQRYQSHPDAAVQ
Nature of the assay: Activation of PDK1 using KTFCGTPEYLAPEVRR as substrate and [gamma32P]-ATP/Mg2+ by phosphor imaging analysis relative to control. The essentials: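 Radioactive kinase assay with 0.25 μM PDK1 and [γ32P]ATP. Phosphorylated peptide was captured on P81 phosphocellulose paper and detected by phosphorimaging. Activation is expressed relative to DMSO control (=100%). AC50 is the concentration giving half-maximal activation. Values are the mean of at least two independent experiments.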

The target in assay [2] is T1, 3-phosphoinositide-dependent protein kinase 1 (Homo sapiens). Nature of the assay: Increase in thermal stability of PDK1 assessed as concentration required to increase 1.5 degC thermal stability by differential scanning fluorimetry. The essentials: (§1)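 PDK1 (1 μM) in 10 mM HEPES pH 7.5, 150 mM NaCl, 1 mM DTT and 1/1000 SYPRO Orange, with ligand at 1% final DMSO, was heated from 25–70 °C in 0.3 °C steps. Tm came from a Boltzmann fit, and ΔTm is relative to DMSO control, each point from duplicates. EC50 was fitted from ΔTm versus concentration, along with the concentration giving a 1.5 °C shift.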

Assay [3] shares this target. Description: Increase in thermal stability of PDK1 by differential scanning fluorimetry relative to control. The procedure, abridged:
as §1
(Differential scanning fluorimetry follows unfolding on heating by fluorescence.)

Assay [4] addresses T2, 3-phosphoinositide-dependent protein kinase 1 (Homo sapiens, UniProt O15530).
T2 sequence (O15530 whole entry): T1 sequence (whole entry)
Description: Increase in thermal stability of PDK1 by differential scanning fluorimetry. The procedure, abridged: as §1

pEC50: −log10 of the molar value. Activity calls are given as the source filed them. The calls are words filed in the database; no cut-off is given here.

Consider `O=C(O)CC(CC(=O)c1ccc(C(F)(F)F)cc1)c1ccc(Cl)cc1` (racemic), for which the max activation entry in assay [1] is “inactive”.

In assay [1], `O=C(CC(c1ccc(Cl)cc1)C(C(=O)O)C(=O)O)c1ccc(C(F)(F)F)cc1` (racemic) displayed a max activation of 3.5.

As to `O=C(O)CC(CC(=O)c1ccc2cc(O)ccc2c1)c1ccccc1` (racemic), the max activation in assay [1] amounted to 3.

For `O=C(CC(c1ccccc1)C(C(=O)O)C(=O)O)c1c[nH]c2ccccc12` (racemic), the max activation in assay [1] came out at 3.

The compound `O=C(O)CC(CC(=O)c1ccc(Oc2ccccc2)cc1)c1ccccc1` (racemic) displayed a max activation in assay [1] of 2.8.

Turning to `O=C(CC(c1ccc2ccccc2c1)C(C(=O)O)C(=O)O)c1ccc(I)cc1` (racemic), in assay [2], the Activity was 18.9 µM. The ΔTm in assay [3] was found to be 2.4 °C. This compound gave a pEC50 in assay [4] of 4.89. In assay [1], this compound yielded a max activation of 3.6.

For the compound `O=C(O)CC(CC(=O)c1ccc(I)cc1)c1ccc(Cl)cc1` (racemic), in assay [1], the max activation amounted to 2.5.

Consider `O=C(CC(c1ccc(Cl)cc1)C(C(=O)O)C(=O)O)c1ccc(O)cc1` (racemic), for which the max activation result in assay [1] was “inactive”.

`O=C(O)CC(CC(=O)c1ccc(Cl)cc1)c1ccc(Cl)cc1` (racemic): in assay [1], the max activation entry is “inactive”.

With `O=C(CC(c1ccccc1)C(C(=O)O)C(=O)O)c1ccc(I)cc1` (racemic), the Activity in assay [2] was found to be 30.9 µM. Moreover, in assay [3], the ΔTm turned out to be 5.2 °C. The compound further gave a negative logarithm of the EC50 (pEC50) in assay [4] of 4.22. This compound also had a max activation in assay [1] of 4.

In assay [1], `O=C(O)CC(CC(=O)c1ccc(C(F)(F)F)cc1)c1ccccc1` (racemic) yielded a max activation of 4.

For the compound `O=C(O)CC(CC(=O)c1ccc(Cl)cc1)c1ccccc1` (racemic), in assay [1], the max activation was 3.

Consider `O=C(O)CC(CC(=O)c1cccc(Cl)c1)c1ccccc1` (racemic), for which the max activation in assay [1] was determined as 2.5.

As for `O=C(CC(c1ccccc1)C(C(=O)O)C(=O)O)c1ccc2ccccc2c1` (racemic), in assay [1], the max activation is 4.

Consider `COc1ccc2cc(C(=O)CC(c3ccccc3)C(C(=O)O)C(=O)O)ccc2c1` (racemic), for which the max activation in assay [1] came to 3.6.

`O=C(O)CC(CC(=O)c1ccc(I)cc1)c1ccccc1` (racemic) showed a max activation in assay [1] of 4.

The compound `O=C(O)CC(CC(=O)c1ccc2c(ccc3ccccc32)c1)c1ccccc1` (racemic) showed a max activation in assay [1] of 1.5.

`O=C(CC(c1ccccc1)C(C(=O)O)C(=O)O)c1cccc(Cl)c1` (racemic) registered a max activation in assay [1] of 2.6.

For `O=C(CC(c1ccccc1)C(C(=O)O)C(=O)O)c1ccc2c(ccc3ccccc32)c1` (racemic), the max activation in assay [1] stood at 3.7.

For `O=C(CC(c1ccc2ccccc2c1)C(C(=O)O)C(=O)O)c1ccc2ccccc2c1` (racemic), in assay [1], the max activation was found to be 4.8.

With `CCc1ccc(C(=O)CC(c2ccccc2)C(C(=O)O)C(=O)O)cc1` (racemic), the max activation in assay [1] was found to be 5.

In turn, `O=C(CC(c1ccccc1)C(C(=O)O)C(=O)O)c1ccc(Br)cc1` (racemic) gave a max activation in assay [1] of 3.7.

In assay [1], `O=C(CC(c1ccccc1)C(C(=O)O)C(=O)O)c1ccc(Oc2ccccc2)cc1` (racemic) displayed a max activation of 7.

On to `CCc1ccc(C(=O)CC(c2ccc(Cl)cc2)C(C(=O)O)C(=O)O)cc1` (racemic), for which the max activation in assay [1] was 3.

In turn, `O=C(C[C@H](c1ccccc1)C(C(=O)O)C(=O)O)c1ccc(C(F)(F)F)cc1` showed a max activation in assay [1] of 5.5.

Regarding `O=C(O)CC(CC(=O)c1ccc(Br)cc1)c1ccccc1` (racemic), the max activation in assay [1] was found to be 2.

The compound `O=C(O)CC(CC(=O)c1ccc2ccccc2c1)c1ccc2ccccc2c1` (racemic) came in with a max activation in assay [1] of 3.4.

Consider `O=C(CC(c1cc(-c2ccccc2)cs1)C(C(=O)O)C(=O)O)c1ccc(C(F)(F)F)cc1` (racemic), for which the max activation entry in assay [1] is “inactive”.

With `O=C(CC(c1ccc(Cl)cc1)C(C(=O)O)C(=O)O)c1ccc(Br)cc1` (racemic), the max activation in assay [1] came out at 3.

`O=C(CC(c1ccc(Cl)cc1)C(C(=O)O)C(=O)O)c1ccc(Cl)cc1` (racemic) displayed a max activation in assay [1] of 2.

In the case of `O=C(O)CC(CC(=O)c1ccc2ccccc2c1)c1ccccc1` (racemic), the max activation in assay [1] was found to be 2.5.

The compound `O=C(C[C@@H](c1ccccc1)C(C(=O)O)C(=O)O)c1ccc(C(F)(F)F)cc1` had a max activation in assay [1] of 2.

Compound `CCc1ccc(C(=O)CC(CC(=O)O)c2ccccc2)cc1` (racemic) registered a max activation in assay [1] of 2.

As to `O=C(CC(c1ccccc1)C(C(=O)O)C(=O)O)c1ccc2c(c1)[nH]c1ccccc12` (racemic), the Activity in assay [2] worked out at 18.2 µM. The ΔTm in assay [3] amounted to 4.9 °C. For the same compound, the pEC50 in assay [4] was 4.52. Moreover, in assay [1], the max activation was determined as 3.6.

In assay [1], `O=C(CC(c1ccc(Cl)cc1)C(C(=O)O)C(=O)O)c1ccc(I)cc1` (racemic) yielded a max activation of 3.8.
